Assay: Toxicity liver stage against HepG2, at 10uM
Format: cell-based
Set-up: test concentration 10 uM, cell line HepG2-A16-CD81EGFP
Conditions: human, HepG2-A16-CD81EGFP cells; read-out: INHIBITION
In short: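 Uninfected HepG2-A16-CD81EGFP cells, 3 × 10^3 per well, 1536-well, plated on prespotted compound at 10 μM final, parasite-free screening media added to match infected plates; puromycin 10 μM positive, DMSO 0.5% negative; run in parallel with 48 h PbLuc assay at 37 °C, 5% CO2; viability by CellTiter-Glo luminescence, normalized to controls.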

Row | SMILES | cytotoxicity at 10 µM [%]
1 | Cc1cc(NCCO)nc(-c2ccccc2O)n1 | 14.1
2 | NC(=O)c1c(SCCN2CCCCC2)sc2c(O)cc(=O)[nH]c12 | -13.7
3 | O=C(NCC1CC1)C1CCC2(CN(C(=O)c3ccno3)C2)O1 (configuration not stated) | -138
4 | O=C(C1CCC2(CCN(c3nncs3)CC2)C1)N1CCCC1 (configuration not stated) | 9.43
5 | CCN(C)c1ncnc2c1CCN(C(=O)c1ccc(C)o1)CC2 | -0.796
6 | O=C1NC2(CCN(C(=O)c3ccnnc3)CC2)CC1c1ccccc1 (configuration not stated) | -113
7 | COCCN1C[C@@H]2OCCN(c3ccnc(N(C)C)n3)[C@@H]2C1 | -118
8 | Cc1ncnc2c1CCN(c1cc(C(F)(F)F)ncn1)CC2 | -2.96
9 | Cc1nc(CN2CCCn3c(nc(Cn4ccnc4)cc3=O)C2)cs1 | -5.67
10 | CCC(C)c1noc(C2CCN(C(=O)c3ccccn3)CC2)n1 (configuration not stated) | 4.59
11 | O=C(NC1CCCC1)c1cnn2c(-c3ccco3)ccnc12 | 10.2
12 | CCN1C(=O)C(C)(C)c2cc(NC(=O)c3ccco3)ccc21 | -10.2
13 | Cc1cc(N2CCC(O)(CN(C)C(=O)CCN)CC2)c2cnccc2n1 | -3.3
14 | O=C(c1cc(C2CC2)n[nH]1)N1C[C@H]2CC[C@](O)(c3ccccc3F)[C@H]2C1 | 7.66
15 | Cc1nc2cc(-c3nccn3C)nn2c(N2CCCC(CO)C2)c1C (configuration not stated) | -4.38
16 | CC1CCc2nn(CCNC(=O)c3ccco3)c(=O)cc2C1 (configuration not stated) | 9.15
17 | COCC(=O)N1CCC(c2cc(-c3ccc(C)cc3)n[nH]2)C1 (configuration not stated) | -3.39
18 | Cc1ccc(CNc2nc(O)cc(C3CC(=O)N(C)C3)n2)cc1 (configuration not stated) | -17.8
19 | COCCNC(=O)CCNc1ccc(Cl)cn1 | -5.22
20 | CC(c1ccco1)N(C(=O)COc1ccc(C#N)cc1)C1CC1 (configuration not stated) | -6.6
21 | CCCN(Cc1nnnn1C1CC1)CC1COc2ccccc2O1 (configuration not stated) | 2.04
22 | COc1ccc(-c2noc(CCC(=O)N3CCOCC3(C)C)n2)cc1 | 6.99
23 | Cc1nc2n(n1)CC(NCCCc1nc(-c3cccs3)no1)CC2 (configuration not stated) | -4.38

Row | SMILES | cytotoxicity at 10 µM [%]
24 | Cc1ccc(-c2ncc(CN3CCN(S(N)(=O)=O)CC3)s2)o1 | -3.41
25 | COc1ccccc1C(C)(C)NC(=O)Nc1ccc(F)c(C(N)=O)c1 | -145
26 | CC(CO)NC(=O)Nc1ccc(CC#N)cc1 (configuration not stated) | -3.39
27 | C=C(C)CN(CC)C(=O)c1cc(Cl)ccc1NS(C)(=O)=O | 7.17
28 | COc1ccc(CCNC(=O)C2CCOC2)c(Cl)c1 (configuration not stated) | -2.27
29 | CCN1CCN(C(=O)c2ccc(OC)nn2)c2ccccc21 | -1.78
30 | COC(=O)c1ccc(Cl)c(S(=O)(=O)Nc2ccc(F)c(C(N)=O)c2)c1 | 3.68
31 | Cc1noc(C)c1CN1CCCC1C(=O)OCc1ccccc1 (configuration not stated) | 3.23
32 | O=C(c1ccc(NCc2cccc(F)c2)cc1)N1CCCC1 | 10.1
33 | CC(CS(C)(=O)=O)NC(=O)N1CC2(CCCC2)c2ccccc21 (configuration not stated) | -4.34
34 | Cc1nnc(CN(Cc2ccco2)Cc2cccc3c2OCO3)n1C | -0.535
35 | CC(CS(C)(=O)=O)N(C)C(=O)NCCCc1ccc(Cl)cc1 (configuration not stated) | 1.8
36 | COCc1ccccc1C(=O)NCC(O)c1ccc(Cl)s1 (configuration not stated) | -6.63
37 | Cc1nc(-c2cccc(C#N)c2)nn1CC1(O)CCCCC1 | -2.62
38 | COc1c(C)cnc(CNC(=O)c2cc(C)nc3c2c(C)nn3C)c1C | -1.28
39 | OC(CNCCn1cccn1)COc1ccc(F)cc1 (configuration not stated) | -16.6
40 | CC(C)(C)OC(=O)NCC1CCCCN1Cc1cccnc1 (configuration not stated) | -0.502
41 | Cc1cc(C)n(CC2CCCCN2CC(=O)Nc2nnc(C)s2)n1 (configuration not stated) | 0.668
42 | OCC1(NCc2cnc(-c3ccccn3)s2)CCOCC1 | 9.32
43 | CC(C)c1nc(CN2CCN(C(=O)Cc3ccccc3Cl)CC2)no1 | -1.96
44 | O=C(NCC(F)(F)F)C1CSCN1S(=O)(=O)c1cccc(F)c1 (configuration not stated) | 18.7
45 | COCC(=O)NC1CCCN(c2ccc(C)cc2)C1=O (configuration not stated) | -0.82
46 | C[S+]([O-])c1ccc(NC(=O)CC2=CCCCC2)cc1 (configuration not stated) | 0.304

Row | SMILES | cytotoxicity at 10 µM [%]
47 | COCCCNC(=O)CN1CCOC(c2ccccc2)C1 (configuration not stated) | 18.6
48 | Cc1cccc(C)c1OCCNC(=O)CNC(=O)C1CCCC1 | -122
49 | CC(C)CCN(C(=O)c1cc2c([nH]c1=O)CCCC2=O)C1CC1 | -2.98
50 | COCCN(Cc1ccco1)Cc1nc(-c2ccc(C)c(F)c2)no1 | 3.68
51 | Cc1cc(CS(=O)(=O)N(C)C(C)c2ccc(F)cc2)on1 (configuration not stated) | 6.72
52 | CCc1cnc(CNc2ccc(C(=O)NCc3ccco3)cc2C)o1 | -0.375
53 | CC(C)c1nsc(N2CCS(=O)(=O)CC2)n1 | -2.41
54 | CS(=O)(=O)NC1CCN(C(=O)c2[nH]c3ccc(Cl)cc3c2Cl)CC1 | 16.3
55 | CC(C)CCN1CCN(C(=O)c2c[nH]c(=O)[nH]2)CC1 | -6.49
56 | CCCNC(=O)CN1CCC(NCc2csc(C(C)C)n2)CC1 | -1.4
57 | CCn1nc(C(C)C)cc1C(=O)N1CCOc2ccc(OC)cc21 | 9.27
58 | CCOc1ccc(CN2C(=O)CC(CC)(CC)C2=O)nc1 | 5.73
59 | O=C(CNc1ccc(OCC2CCOCC2)cc1)NCc1ccco1 | 3.43
60 | COCCOc1ncccc1NCc1nc2ccccc2n1C | 5.95
61 | CCC(C)NS(=O)(=O)Cc1cccc(NC(=O)C(C)C)c1 (configuration not stated) | 5.36
62 | CCc1nc2n(n1)CCCC2NC(=O)Nc1ccc(SC)c(F)c1 (configuration not stated) | 5.08
63 | COC(=O)CN(Cc1ccccc1C)C(=O)CCCNC(=O)C1CC1 | -13.4
64 | Cc1ccc(NC(=O)CCc2ccco2)cc1N1CCOC1=O | -8.43
65 | Cc1cc(C)n(CC2CCCCN2CC(=O)Nc2cccnc2)n1 (configuration not stated) | 6.46
66 | CN1CC(C(=O)NC(C)(C)C)CC1=O (configuration not stated) | -3.36
67 | CN(C)CCN1CCO[C@@H]2CCN(C(=O)c3cccn3C)CC[C@H]21 | 7.17
68 | CN1CCC(Cc2noc(-c3cn(Cc4ccccc4Cl)nn3)n2)CC1 | -3.28
69 | OC1(CN2CCC(Oc3cccnc3)CC2)CNCCOC1 (configuration not stated) | 5.92

Row | SMILES | cytotoxicity at 10 µM [%]
70 | CN(Cc1nncn1C)c1nccc(N2CCC(O)CC2)n1 | -1.78
71 | O=C(N[C@H]1CN(C2CCOCC2)C[C@@H]1C1CC1)c1cc(O)no1 | 8.4
72 | CN1CCCN(C(=O)c2nc3sccn3c2-c2ncc[nH]2)CC1 | -4.34
73 | CC(C)Cc1ncc2c(n1)CN(c1cc(N)nc(N)n1)C2 | -6.27
74 | CN(C)CCN1CC2(CCN(C(=O)c3cnccn3)CC2)OC1=O | 9
75 | CC(C)Oc1cccc(C(=O)Nc2nncs2)c1 | -3.49
76 | Cn1nccc1C(=O)N1CCCN(CCCc2ccccc2)CC1 | -2.45
77 | CCc1nc(C)c([C@H]2CN(C)C[C@@H]2C(=O)NC(C)(C)c2ccccc2)[nH]1 | 2.12
78 | CN(Cc1nc(-c2cccnc2)no1)C(=O)c1cccn1C | -2.85
79 | CCC(=O)Nc1cccc(OCC(=O)N2CC=CC2C(C)C)c1 (configuration not stated) | -0.115
80 | CCc1cc(C(=O)N2CCC3(CCCN(CCOC)C3=O)C2)cs1 (configuration not stated) | -146
81 | Cc1cnc(C)c(-c2cc(O)c3c(c2)CN(Cc2nccs2)CCO3)n1 | 1.69
82 | COc1ccc(OCc2nc(C(=O)N3C[C@H](O)[C@@H](N(C)C)C3)co2)cc1 | -1.74
83 | CCc1nc(-c2cccc(C(=O)O)c2)no1 | -10
84 | O=C(c1ccoc1)N1CCC(Nc2cccnn2)CC1 | -5.85
85 | Cn1c(CN2CCOC(CNc3cccnn3)C2)nnc1C1CC1 (configuration not stated) | 5.18
86 | Cc1cnc(C(=O)N2CCCCC2c2nc(C)cs2)cn1 (configuration not stated) | -15.3
87 | CC(C(=O)NCCCN1CCN(c2ccccc2)CC1)n1cncn1 (configuration not stated) | -5.93
88 | Cc1noc(C)c1CN1CCCC1c1c(C)nn(C)c1Cl (configuration not stated) | -2
89 | CN(CC(=O)N1CCC(COc2ccccc2)CC1)c1cnccn1 | -10.7
90 | Cc1nc(CN2CCCN(C(=O)c3cnccn3)CC2)cs1 | -9.51
91 | COc1cc(C(=O)N2CCCC(n3cncn3)C2)ccc1C (configuration not stated) | -3.86
92 | CCOCC(O)CN1CCN(C(=O)Cc2cccc(Cl)c2)CC1 (configuration not stated) | -7.69

Row | SMILES | cytotoxicity at 10 µM [%]
93 | Cn1cc(C(=O)NCC2CCN(C(=O)NC3CC3)CC2)cn1 | 2.05
94 | COc1ccc(CC(=O)N2CCC(Nc3ccc(C)nn3)CC2)cc1 | -5.34
95 | CC(C)c1nc(CN(C)C2CCN(CCc3ccncc3)C2)no1 (configuration not stated) | -28.4
96 | CCc1nc(CN(C)C2CCN(CCCOc3ccccc3)C2)no1 (configuration not stated) | 0.141
97 | CCC1CCCCN1C(=O)c1ccnc(N(C)C)c1 (configuration not stated) | -0.743
98 | CC(=O)N(Cc1ncc(C)o1)C1CCN(Cc2cc(C)on2)C1 (configuration not stated) | -5.03
99 | CCc1nnc(CNC2CCCN(Cc3noc(C4CC4)n3)C2)o1 (configuration not stated) | -5.46
100 | Cc1cc(CN(C)C(=O)c2ccc(F)cc2F)no1 | -6.47
101 | CCCc1n[nH]c(C2CN(C(=O)c3ccco3)CCO2)n1 (configuration not stated) | -2.7
102 | COc1cccc(COCC(=O)N2CCN(CC(C)(C)O)CC2)c1 | -5.64
103 | CC(C)NC(=O)Cn1cc(-c2ccccc2)cn1 | -0.577
104 | O=C(CCNC(=O)c1ccoc1)Nc1c(F)cccc1F | 1.35
105 | CN(C)CCNC(=O)C1Cc2nc(-c3ccsc3)sc2N1CC1CC1 (configuration not stated) | 3.54
106 | CN(C)c1cccc(C(=O)N2CCCC2c2ncc3c(n2)CCNC3)c1 (configuration not stated) | -9.97
107 | Cc1noc(C)c1CNCC1COCc2c(-c3ccoc3)nnn2C1 (configuration not stated) | 8.85
108 | CN(C)S(=O)(=O)N1C[C@H]2CCC[C@@]2(COc2cccnc2)C1 | 11.8
109 | O=C(c1ccnnc1)N1C[C@H](Oc2ccccn2)[C@H]2OCCC[C@H]21 | -0.00736
110 | Cc1cc(C(=O)N2CCc3nc(C4CCCN4)ncc3C2)cs1 (configuration not stated) | 2.56
111 | CC1CCN(c2nc3cn(C4CCS(=O)(=O)C4)c(=O)c-3c[nH]2)CC1 (configuration not stated) | -14.2
112 | COc1cc(C(=O)N2C[C@@H]3CC[C@H]2CN(Cc2cscn2)C3)ccn1 | 3.2
